Measurements reported in ChEMBL document CHEMBL1275350, “First in class, potent, and orally bioavailable NADPH oxidase isoform 4 (Nox4) inhibitors for the treatment of idiopathic pulmonary fibrosis” (J Med Chem, 2010).
pKi: −log10 of the molar value.

Columns and labels:
[1] = Volume of distribution at steady state in Sprague-Dawley rat at 5 mg/kg, iv; type: ADME, organism-based; design: dose 5 mg/kg, route intravenous; details: in vivo, read-out: Vdss
In short: (§1)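 Parallel design in male rats, three per group. Group 1: 5 mg/kg iv in EDPW (10% EtOH, 10% DMA, 30% PG, 50% water). Group 2: 10 mg/kg oral in aqueous 0.5% CMC with 0.25% Tween 20. Carotid cannula blood drawn up to 24 h. Plasma measured by LC/MS/MS (LLOQ 1.00 ng/mL), noncompartmental analysis.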

[2] = AUC (infinity) in Sprague-Dawley rat at 5 mg/kg, iv; type: ADME, organism-based; design: time infinity, dose 5 mg/kg, route intravenous; details: plasma
In short: (§2)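 Parallel design with six male rats: three given 5 mg/kg iv in EDPW (10% EtOH, 10% DMA, 30% PG, 50% water), three given 10 mg/kg orally in aqueous 0.5% CMC with 0.25% Tween 20. Carotid cannula blood sampled up to 24 h. Plasma levels by LC/MS/MS (LLOQ 1.00 ng/mL). Noncompartmental analysis.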

[3] = Permeability across human Caco-2 cell membrane at 10 uM after 2 hrs; type: ADME, cell-based
In short: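 Caco-2 monolayers grown 20 days in DMEM, used when TEER >800 Ω·cm2. Dosed at 10 μM final in HBSS pH 6.5 with 1% DMSO, apical-to-basolateral and basolateral-to-apical. Incubated 2 h at 37 °C, both compartments sampled, LC-MS/MS with five-point calibration. Papp = (dQ/dt)/(C0A).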

[4] = Intrinsic clearance in Sprague-Dawley rat liver microsomes assessed per mg of protein at 0.5 uM; type: ADME, Microsome
In short: (§3)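 Phase I stability assay in pooled liver microsomes (human: male and female; rat: male Sprague-Dawley). Microsomes at 0.5 mg/mL final in 0.1 M phosphate pH 7.4. Compound 0.5 μM final, 0.25% DMSO. Preincubated at 37 °C, reaction started with 1 mM NADPH. Sampled at 0, 5, 15, 30 and 45 min, with a 45 min minus-NADPH control. Methanol quench with internal standard, LC/MS-MS, intrinsic clearance calculated.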

[5] = Cmax in Sprague-Dawley rat at 5 mg/kg, iv; type: ADME, organism-based; design: dose 5 mg/kg, route intravenous; details: in vivo; in short: as §2
[6] = Clearance in Sprague-Dawley rat at 5 mg/kg, iv; type: ADME, organism-based; design: dose 5 mg/kg, route intravenous; details: in vivo; in short: as §2
[7] = Clearance in Sprague-Dawley rat at 10 mg/kg, po; type: ADME, organism-based; design: dose 10 mg/kg, route oral; details: in vivo; in short: as §2
[8] = Oral bioavailability in Sprague-Dawley rat at 10 mg/kg; type: ADME, organism-based; details: in vivo; in short: as §1
[9] = Intrinsic clearance in human liver microsomes assessed as per mg of protein at 0.5 uM; type: ADME, Microsome; in short: as §3
[10] = Cmax in Sprague-Dawley rat at 10 mg/kg, po; type: ADME, organism-based; design: dose 10 mg/kg, route oral; details: in vivo; in short: as §2
[11] = AUC (infinity) in Sprague-Dawley rat at 10 mg/kg, po; type: ADME, organism-based; design: time infinity, dose 10 mg/kg, route oral; details: plasma; in short: as §2
NADPH oxidase 4 = target: T1, NADPH oxidase 4 (Homo sapiens, UniProt Q9NPH5); experiment: Inhibition of human NOX4 overexpressed in T-REx-293 cell membrane assessed as ROS production by cell free assay in presence of NADPH; details: in the assay text read “T-REx-293 cell membrane” for “human PMN cell membrane”
T1 sequence (Q9NPH5 whole entry): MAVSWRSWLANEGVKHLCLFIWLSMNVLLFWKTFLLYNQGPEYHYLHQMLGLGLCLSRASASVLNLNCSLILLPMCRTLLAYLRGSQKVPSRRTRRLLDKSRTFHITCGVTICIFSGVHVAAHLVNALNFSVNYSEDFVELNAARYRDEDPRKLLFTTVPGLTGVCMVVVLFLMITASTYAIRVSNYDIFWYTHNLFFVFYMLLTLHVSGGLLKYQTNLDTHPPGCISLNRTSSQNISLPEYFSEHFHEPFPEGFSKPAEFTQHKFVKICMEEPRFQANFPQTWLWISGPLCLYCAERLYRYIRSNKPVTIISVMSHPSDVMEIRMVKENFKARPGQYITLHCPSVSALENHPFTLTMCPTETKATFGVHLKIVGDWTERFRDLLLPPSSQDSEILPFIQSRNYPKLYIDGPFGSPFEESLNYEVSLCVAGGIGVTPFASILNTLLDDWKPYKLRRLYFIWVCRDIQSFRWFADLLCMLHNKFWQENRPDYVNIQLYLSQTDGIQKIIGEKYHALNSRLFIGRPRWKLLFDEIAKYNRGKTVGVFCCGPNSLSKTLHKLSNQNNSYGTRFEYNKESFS
In short: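 hNOX4 T-REx-293 cells induced with tetracycline (1 μg/mL, 24 h), sonicated in sucrose/NaCl/EGTA PBS buffer pH 7.4, membranes taken from a sucrose gradient. NADPH-triggered ROS measured by Amplex Red/HRP in PBS, with compound at 1 nM–100 μM, 20 min at 37 °C. Ki by Cheng-Prusoff from ≥3 triplicate experiments.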

[12] = Half life in Sprague-Dawley rat at 5 mg/kg, iv; type: ADME, organism-based; design: dose 5 mg/kg, route intravenous; details: in vivo; in short: as §2
[13] = Half life in Sprague-Dawley rat at 10 mg/kg, po; type: ADME, organism-based; design: dose 10 mg/kg, route oral; details: in vivo; in short: as §2
[14] = Tmax in Sprague-Dawley rat at 10 mg/kg, po; type: ADME, organism-based; design: dose 10 mg/kg, route oral; details: in vivo; in short: as §1

For `O=c1c2c(CN3CCCC3)n(CCc3ccccn3)c(=O)cc2[nH]n1-c1ccc(F)cc1Cl`, the Vd [1] was 1.49 L/kg, the AUC(0-inf) [2] was 3130 ng·h/mL and the Papp at 2 h, 10 µM [3] was 7.3 ×10⁻⁶ cm/s. The microsomal CLint at 0.5 µM [4] was 62.3 µL/min/mg, the Cmax [5] was 6190 ng/mL and the clearance [6] was 26.8 mL/min/kg. The CL/F [7] was 73.2 mL/min/kg, the bioavailability [8] was 39% and the microsomal CLint at 0.5 µM [9] was 45.4 µL/min/mg. The Cmax [10] was 2830 ng/mL, the AUC(0-inf) [11] was 2430 ng·h/mL and the pKi (NADPH oxidase 4) was 6.94. For the same compound, the half-life [12] was 198 min, the half-life [13] was 67.8 min and the Tmax [14] was 19.8 min.

`Cc1c2c(=O)n(-c3ccc(OCc4ccccc4)cc3)[nH]c2cc(=O)n1C` showed a pKi (NADPH oxidase 4) of 5.51.

`Cc1c2c(=O)n(-c3ccccc3Cl)[nH]c2cc(=O)n1CCCO` gave a pKi (NADPH oxidase 4) of 6.25.

Work on `Cc1c2c(=O)n(Cc3cc(Cl)ccc3Cl)[nH]c2cc(=O)n1Cc1ccccn1` yielded a pKi (NADPH oxidase 4) of 6.66.

With `Cc1c2c(=O)n(-c3ccccc3)n(Cc3ccc(F)cc3)c2cc(=O)n1CCc1c[nH]c2ccccc12` the pKi (NADPH oxidase 4) was < 4.52.

`Cc1c2c(=O)n(C)[nH]c2cc(=O)n1C` gave a pKi (NADPH oxidase 4) of 5.66.

Compound `Cc1c2c(=O)n(-c3ccc(F)cc3Cl)[nH]c2cc(=O)n1Cc1ccccn1` has a Papp at 2 h, 10 µM [3] of 13.4 ×10⁻⁶ cm/s, a microsomal CLint at 0.5 µM [4] of 84.2 µL/min/mg and a microsomal CLint at 0.5 µM [9] of 37.6 µL/min/mg. For the same compound, the pKi (NADPH oxidase 4) was 6.63.

Work on `COc1cccc(N2CCN(Cc3c4c(=O)n(-c5ccccc5Cl)[nH]c4cc(=O)n3C)CC2)c1` yielded a microsomal CLint at 0.5 µM [4] of 121 µL/min/mg, a microsomal CLint at 0.5 µM [9] of 57.9 µL/min/mg and a pKi (NADPH oxidase 4) of 7.19.

`COCCn1[nH]c2cc(=O)n(Cc3ccccn3)c(C)c2c1=O` gave a pKi (NADPH oxidase 4) of 6.50.

`Cc1c2c(=O)n(-c3ccccc3)[nH]c2cc(=O)n1CCc1ccccc1` gave a pKi (NADPH oxidase 4) of 5.28.

With `CC(=O)n1c2cc(=O)n(Cc3cccnc3)c(C)c2c(=O)n1-c1ccccc1C` the pKi (NADPH oxidase 4) was 6.40.

Work on `Cc1c2c(=O)n(-c3ccc(S(=O)(=O)N4CCN(C)CC4)cn3)[nH]c2cc(=O)n1C` yielded a pKi (NADPH oxidase 4) of 5.85.

`Cc1c2c(=O)n(-c3nc4ccccc4s3)[nH]c2cc(=O)n1Cc1ccc(C(=O)O)cc1` showed a pKi (NADPH oxidase 4) of 5.37.

`Cc1c2c(=O)n(C)[nH]c2cc(=O)n1Cc1ccccn1` showed a pKi (NADPH oxidase 4) of 6.41.

Work on `CC(=O)n1c2cc(=O)n(Cc3cccnc3)c(C)c2c(=O)n1-c1ccccc1Cl` yielded a pKi (NADPH oxidase 4) of 6.62.

For `Cn1c(-c2ccccc2F)c2c(=O)n(-c3ccccc3Cl)[nH]c2cc1=O`, the pKi (NADPH oxidase 4) was 6.89.

With `Cc1c2c(=O)n(Cc3ccc(F)cc3Cl)[nH]c2cc(=O)n1Cc1ccccn1` the pKi (NADPH oxidase 4) was 6.47.

For `Cc1c2c(=O)n(-c3ccccc3Cl)[nH]c2cc(=O)n1CCN(C)C`, the pKi (NADPH oxidase 4) was 6.63.

With `Cc1c2c(=O)n(-c3ccccc3Cl)[nH]c2cc(=O)n1C` the microsomal CLint at 0.5 µM [4] was 49.3 µL/min/mg and the pKi (NADPH oxidase 4) was 6.67.

`CC(=O)Nc1cccc(-n2[nH]c3cc(=O)n(C)c(C)c3c2=O)c1` showed a pKi (NADPH oxidase 4) of 6.48.

`Cc1c2c(=O)n(-c3ccccc3)[nH]c2cc(=O)n1Cc1ccco1` gave a pKi (NADPH oxidase 4) of 5.02.

With `Cc1c2c(=O)n(-c3nc4ccccc4s3)n(Cc3ccccc3Cl)c2cc(=O)n1N1CCOCC1` the pKi (NADPH oxidase 4) was < 4.52.

`Cc1c2c(=O)n(CCc3ccccc3)[nH]c2cc(=O)n1Cc1ccccn1` showed a pKi (NADPH oxidase 4) of 6.48.

Work on `Cc1c2c(=O)n(-c3nc(-c4ccccc4)cs3)[nH]c2cc(=O)n1C` yielded a pKi (NADPH oxidase 4) of 5.71.

With `Cc1c2c(=O)n(-c3ccc4nncn4n3)[nH]c2cc(=O)n1Cc1cccc(Oc2ccccc2)c1` the pKi (NADPH oxidase 4) was < 4.52.

With `Cc1c2c(=O)n(-c3ccccc3)n(Cc3ccccc3Cl)c2cc(=O)n1CCCN1CCCC1=O` the pKi (NADPH oxidase 4) was < 4.52.

With `COc1cccc(CC(=O)n2c3cc(=O)n(Cc4cccnc4)c(C)c3c(=O)n2-c2ccccc2)c1` the pKi (NADPH oxidase 4) was 6.55.

`Cc1c2c(=O)n(CCN3CCOCC3)[nH]c2cc(=O)n1Cc1ccccn1` showed a pKi (NADPH oxidase 4) of 6.35.

`Cc1c2c(=O)n(-c3ccnc4cc(Cl)ccc34)[nH]c2cc(=O)n1Cc1ccccn1` showed a pKi (NADPH oxidase 4) of 6.34.
